Active and inactive are the calls of the source.
What was measured:
[1] = tested on: Mus musculus; assay: Anticonvulsant activity in albino CF1 mouse assessed as protection against subcutaneous metrazol-induced seizures at 30 to 300 mg/kg, ip after 0.5 to 4 hrs; format: functional, organism-based
Method in brief: (§1)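 CF No. 1 male mice dosed ip at 30, 100 or 300 mg/kg (saline or 0.5% methylcellulose), then given pentetrazole 85 mg/kg sc as 0.5% solution in posterior midline. Watched 30 min. Protection means no threshold seizure (single clonic spasm episode of at least 5 s). Expressed as protected/tested.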

[2] = tested on: Mus musculus; assay: Anticonvulsant activity in albino CF1 mouse assessed as protection against maximal electroshock-induced seizures at 100 mg/kg, ip after 0.5 hr; format: functional, organism-based; set-up: dose 100 mg/kg
Method in brief: (§2)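 Male albino CF No. 1 mice (18–25 g) dosed ip at 30, 100 and 300 mg/kg in saline or 0.5% methylcellulose, tested 15, 30, 60 and 240 min after dosing. Maximal electroshock seizures elicited with 60-cycle alternating current. Scored as animals protected/animals tested, small qualitative groups.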

[3] = tested on: Rattus norvegicus; assay: Neurotoxicity in Sprague-Dawley rat assessed as […] at 30 mg/kg, po after 1 hr […]; format: toxicity, organism-based; set-up: dose 30 mg/kg, route oral; conditions: in vivo
[4] = tested on: Mus musculus; assay: Anticonvulsant activity in albino CF1 mouse assessed as protection against maximal electroshock-induced seizures at 300 mg/kg, ip after 4 hrs; format: functional, organism-based; set-up: dose 300 mg/kg; method in brief: as §2
[5] = tested on: Mus musculus; assay: Neurotoxicity in albino CF1 mouse assessed as minimal motor impairment at 100 mg/kg, ip after 0.5 hr by rotorod test; format: toxicity, organism-based; set-up: dose 100 mg/kg, route intraperitoneal; conditions: in vivo
Method in brief: (§3)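 Rotarod in male CF No. 1 mice after ip dosing (30, 100, 300 mg/kg; saline or 0.5% methylcellulose) at 15–240 min. Knurled plastic rod, 1-inch diameter, 6 rpm. Toxicity means failing to stay on for 1 min on three successive attempts. Recorded as toxic/tested.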

[6] = tested on: Rattus norvegicus; assay: Neurotoxicity in Sprague-Dawley rat assessed as minimal motor impairment at 30 mg/kg, po after 0.5 hr by rotorod test; format: toxicity, organism-based; set-up: dose 30 mg/kg, route oral; conditions: in vivo
[7] = tested on: Rattus norvegicus; assay: Neurotoxicity in Sprague-Dawley rat assessed as […] at 30 mg/kg, po after 0.25 hr […]; format: toxicity, organism-based; set-up: dose 30 mg/kg, route oral; conditions: in vivo
[8] = tested on: Rattus norvegicus; assay: Neurotoxicity in Sprague-Dawley rat assessed as […] at 30 mg/kg, po after 2 hrs […]; format: toxicity, organism-based; set-up: dose 30 mg/kg, route oral; conditions: in vivo
[9] = tested on: Mus musculus; assay: Anticonvulsant activity in albino CF1 mouse assessed as protection against maximal electroshock-induced seizures at 100 mg/kg, ip after 1 hr; format: functional, organism-based; set-up: dose 100 mg/kg; method in brief: as §2
[10] = tested on: Mus musculus; assay: Anticonvulsant activity in albino CF1 mouse assessed as protection against maximal electroshock-induced seizures at 300 mg/kg, ip after 0.5 hr; format: functional, organism-based; set-up: dose 300 mg/kg; method in brief: as §2
[11] = tested on: Rattus norvegicus; assay: Anticonvulsant activity in Sprague-Dawley rat assessed as protection against maximal electroshock-induced seizures at 30 mg/kg, po after 1 hr; format: functional, organism-based; set-up: dose 30 mg/kg
Method in brief: (§4)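 Male Sprague-Dawley rats (100–150 g), compound given orally at 30 mg/kg, dissolved in saline or suspended in 0.5% methylcellulose. Maximal electroshock seizures elicited with 60-cycle alternating current. Result recorded as number protected/number tested at each time point.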

[12] = tested on: Rattus norvegicus; assay: Anticonvulsant activity in Sprague-Dawley rat assessed as protection against maximal electroshock-induced seizures at 30 mg/kg, po after 2 hrs; format: functional, organism-based; set-up: dose 30 mg/kg; method in brief: as §4
[13] = tested on: Rattus norvegicus; assay: Neurotoxicity in Sprague-Dawley rat assessed as minimal motor impairment at 30 mg/kg, po after 4 hrs by rotorod test; format: toxicity, organism-based; set-up: dose 30 mg/kg, route oral; conditions: in vivo
[14] = tested on: Mus musculus; assay: Anticonvulsant activity in albino CF1 mouse assessed as protection against maximal electroshock-induced seizures at 100 mg/kg, ip after 4 hrs; format: functional, organism-based; set-up: dose 100 mg/kg; method in brief: as §2
[15] = tested on: Mus musculus; assay: Neurotoxicity in albino CF1 mouse assessed as minimal motor impairment at 300 mg/kg, ip after 4 hrs by rotorod test; format: toxicity, organism-based; set-up: dose 300 mg/kg, route intraperitoneal; conditions: in vivo; method in brief: as §3
[16] = tested on: Mus musculus; assay: Neurotoxicity in albino CF1 mouse assessed as minimal motor impairment at 100 mg/kg, ip after 4 hrs by rotorod test; format: toxicity, organism-based; set-up: dose 100 mg/kg, route intraperitoneal; conditions: in vivo; method in brief: as §3
[17] = tested on: Mus musculus; assay: Anticonvulsant activity in albino CF1 mouse assessed as protection against maximal electroshock-induced seizures at 100 mg/kg, ip after 0.25 hr; format: functional, organism-based; set-up: dose 100 mg/kg; method in brief: as §2
[18] = tested on: Rattus norvegicus; assay: Anticonvulsant activity in Sprague-Dawley rat assessed as protection against maximal electroshock-induced seizures at 30 mg/kg, po after 4 hrs; format: functional, organism-based; set-up: dose 30 mg/kg; method in brief: as §4
[19] = tested on: Mus musculus; assay: Neurotoxicity in albino CF1 mouse assessed as minimal motor impairment at 100 mg/kg, ip after 0.25 hr by rotorod test; format: toxicity, organism-based; set-up: dose 100 mg/kg, route intraperitoneal; conditions: in vivo; method in brief: as §3
[20] = tested on: Rattus norvegicus; assay: Anticonvulsant activity in Sprague-Dawley rat assessed as protection against maximal electroshock-induced seizures at 30 mg/kg, po after 0.5 hr; format: functional, organism-based; set-up: dose 30 mg/kg; method in brief: as §4
[21] = tested on: Rattus norvegicus; assay: Anticonvulsant activity in Sprague-Dawley rat assessed as protection against maximal electroshock-induced seizures at 30 mg/kg, po after 0.25 hr; format: functional, organism-based; set-up: dose 30 mg/kg; method in brief: as §4
[22] = tested on: Mus musculus; assay: Neurotoxicity in albino CF1 mouse assessed as minimal motor impairment at 300 mg/kg, ip after 0.5 hr by rotorod test; format: toxicity, organism-based; set-up: dose 300 mg/kg, route intraperitoneal; conditions: in vivo; method in brief: as §3
[23] = tested on: Mus musculus; assay: Neurotoxicity in albino CF1 mouse assessed as minimal motor impairment at 100 mg/kg, ip after 1 hr by rotorod test; format: toxicity, organism-based; set-up: dose 100 mg/kg, route intraperitoneal; conditions: in vivo; method in brief: as §3
[24] = tested on: Mus musculus; assay: Neurotoxicity in albino CF1 mouse assessed as minimal motor impairment at 30 mg/kg, ip after 0.5 hr by rotorod test; format: toxicity, organism-based; set-up: dose 30 mg/kg, route intraperitoneal; conditions: in vivo
Method in brief: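 Male albino CF No. 1 mice, compound ip in saline or 0.5% methylcellulose. Rotarod: 1-inch knurled rod at 6 rpm. Toxicity is failure to stay on the rod for 1 min on three successive attempts. Expressed as toxic/tested.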

[25] = tested on: Mus musculus; assay: Anticonvulsant activity in albino CF1 mouse assessed as protection against 6 Hz psychomotor seizure at 100 mg/kg, ip after 0.5 hr by minimal clonic seizure test; format: functional, organism-based; set-up: dose 100 mg/kg
Method in brief: (§5)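 Male albino CF No. 1 mice, 18–25 g. Compound dissolved in saline or suspended in 0.5% methylcellulose and given ip beforehand. Corneal stimulation with 0.2 ms monopolar rectangular pulses at 6 Hz for 3 s from a constant-current device. Mice restrained during stimulation, then released and observed for the minimal clonic seizure and automatistic behaviour.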

[26] = tested on: Mus musculus; assay: Anticonvulsant activity in albino CF1 mouse assessed as protection against 6 Hz psychomotor seizure at 100 mg/kg, ip after 4 hrs by minimal clonic seizure test; format: functional, organism-based; set-up: dose 100 mg/kg; method in brief: as §5
[27] = tested on: Mus musculus; assay: Anticonvulsant activity in albino CF1 mouse assessed as protection against maximal electroshock-induced seizures at 30 mg/kg, ip after 0.5 hr; format: functional, organism-based; set-up: dose 30 mg/kg
Method in brief: (§6)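 Male albino CF No. 1 mice, 18–25 g. Compound in saline or 0.5% methylcellulose, ip. Seizures elicited by 60-cycle alternating current maximal electroshock. Result expressed as animals protected/animals tested.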

[28] = tested on: Mus musculus; assay: Anticonvulsant activity in albino CF1 mouse assessed as protection against maximal electroshock-induced seizures at 30 mg/kg, ip after 4 hrs; format: functional, organism-based; set-up: dose 30 mg/kg; method in brief: as §6
[29] = tested on: Mus musculus; assay: Anticonvulsant activity in albino CF1 mouse assessed as protection against 6 Hz psychomotor seizure at 100 mg/kg, ip after 2 hrs by minimal clonic seizure test; format: functional, organism-based; set-up: dose 100 mg/kg; method in brief: as §5
[30] = tested on: Mus musculus; assay: Anticonvulsant activity in albino CF1 mouse assessed as protection against 6 Hz psychomotor seizure at 100 mg/kg, ip after 0.25 hr by minimal clonic seizure test; format: functional, organism-based; set-up: dose 100 mg/kg; method in brief: as §5
[31] = tested on: Mus musculus; assay: Anticonvulsant activity in albino CF1 mouse assessed as protection against 6 Hz psychomotor seizure at 100 mg/kg, ip after 1 hr by minimal clonic seizure test; format: functional, organism-based; set-up: dose 100 mg/kg; method in brief: as §5
[32] = tested on: Mus musculus; assay: Anesthetic activity in albino CF1 mouse assessed as latency in response to thermal stimuli administered as 1% solution, sc measured after 15 mins by modified tail immersion test; format: functional
Method in brief: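 Male Albino Swiss (CD-1) mice, 6-8 per group, tested at 1% and 2% compound concentration. Tail distal 3 cm immersed in water at 50 ± 0.5 °C 15 min after treatment. Tail-withdrawal latency recorded with a 20 s cutoff. Value is % difference in latency vs vehicle-treated mice. Mean ± SEM, Student's t-test.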

[33] = tested on: Rattus norvegicus; assay: Anticonvulsant activity in po dosed Sprague-Dawley rat assessed as protection against maximal electroshock-induced seizures measured after 0.25 to 4 hrs; format: functional
Method in brief: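 Male Sprague-Dawley rats, 100–150 g, dosed orally at 30 mg/kg. Maximal electroshock (60-cycle alternating current) applied at time points after dosing. Scored as animals protected/animals tested.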

[34] = tested on: Mus musculus; assay: […] activity in ip dosed albino CF1 mouse assessed as inhibition of phenylbenzoquinone-induced writhing administered after 30 mins prior challenge; format: functional
Method in brief: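 Male Albino Swiss (CD-1) mice, 6-8 per dose. Compound given ip in 0.5% methylcellulose. 30 min later, 0.25 ml of 0.02% phenylbenzoquinone injected. After 5 min, writhes counted over 10 min. % effect = (vehicle mean − drug mean)/vehicle mean × 100. ED50 derived; Student's t-test.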

[35] = tested on: Mus musculus; assay: Analgesic activity in albino CF1 mouse assessed as inhibition of heat-induced paw licking or jumping behaviour administered after 30 mins prior heat challenge by hot plate method; format: functional
[36] = tested on: Mus musculus; assay: Anesthetic activity in […] assessed as latency in response to thermal stimuli administered as 2% solution, sc measured after 15 mins by modified tail immersion test; format: functional, albino CF1
[37] = tested on: Mus musculus; assay: Toxicity in albino CF1 mouse assessed as proconvulsant activity at 30 to 300 mg/kg, ip after 0.5 to 4 hrs; format: organism-based; set-up: route intraperitoneal; conditions: in vivo; method in brief: as §1

Row | Compound | Activity [1] | Activity [2] | Activity [3] | Activity [4] | Activity [5] | Activity [6] | Activity [7] | Activity [8] | Activity [10] | Activity [11] | Activity [12] | Activity [13] | Activity [14] | Activity [15] | Activity [16] | Activity [18] | Activity [20] | Activity [21] | Activity [22] | ED50 [34] | further results
1 | C/C(Nc1ccccc1)=C1\CCOC1=O | inactive | inactive | Non-toxic | inactive | Non-toxic | Non-toxic | Non-toxic | Non-toxic | Active | inactive | inactive | Non-toxic | inactive | Non-toxic | Non-toxic | inactive | inactive | inactive | Toxic |  | Activity [9]: inactive; Activity [17]: Active; Activity [19]: Non-toxic; Activity [23]: Non-toxic
2 | Cl.O=C1OCCC1NC1CCCCC1 (racemic) | inactive | inactive |  | inactive | Non-toxic |  |  |  | inactive |  |  |  | inactive | Non-toxic | Non-toxic |  |  |  | Non-toxic |  | Activity [24]: Toxic; Activity [25]: inactive; Activity [26]: inactive; Activity [27]: inactive; Activity [28]: inactive; Activity [29]: Active; Activity [30]: inactive; Activity [31]: inactive
3 | O=C1OCCC1N1CCN(c2cccc(C(F)(F)F)c2)CC1 (racemic) | inactive | inactive | Non-toxic | inactive | Non-toxic | Toxic | Non-toxic | Non-toxic | Active | inactive | Active | Non-toxic | Active | Non-toxic | Non-toxic | Active | inactive | inactive | Toxic | 0.8 mg/kg | Activity [32]: 81%; ED50 [33]: 112 mg/kg; ED50 [35]: 1.3 mg/kg; Activity [36]: 149%
4 | O=C1OCCC1N1CCc2ccccc2C1 (racemic) | inactive | inactive |  | inactive | Non-toxic |  |  |  | inactive |  |  |  | inactive | Non-toxic | Non-toxic |  |  |  | Non-toxic | 3.7 mg/kg | ED50 [35]: 32.4 mg/kg; Activity [37]: Toxic

Source: ChEMBL document CHEMBL2203146, “Search for anticonvulsant and analgesic active derivatives of dihydrofuran-2(3H)-one” (Bioorg Med Chem, 2012)
